Laboratory results taken from ChEMBL document CHEMBL4219076, “Synthesis, spectroscopic studies and biological evaluation of acridine derivatives: The role of aggregation on the photodynamic efficiency” (Bioorg Med Chem Lett, 2018).
pIC50: −log10 of the molar value. Each block holds one compound with its values, some of them ahead of it. Active and inactive are the calls of the source. The calls are words filed in the database; no cut-off is given here.

Key:
[1] = Induction of singlet oxygen production in CH3CN upon irradiation of 365 nanometer light assessed as oxygenation of 1,5-DHN by measuring quantum yield at 33 uM by UV-Visible spectroscopic method; assay type: functional
In short: (§1)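 Singlet oxygen generation was followed by oxygenation of 1,5-dihydroxynaphthalene to juglone. Sensitizer solutions were irradiated in quartz cuvettes with 365 nm light.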

[2] = Induction of singlet oxygen production in H2O upon irradiation of 365 nanometer light assessed as oxygenation of 1,5-DHN by measuring quantum yield at 33 uM by UV-Visible spectroscopic method; assay type: functional; in short: as §1
[3] = Induction of singlet oxygen production in 50% H2O/CH3CN mixture upon irradiation of 365 nanometer light assessed as oxygenation of 1,5-DHN by UV-Visible spectroscopic method; assay type: functional; in short: as §1
[4] = Induction of singlet oxygen production in 90% H2O/CH3CN mixture upon irradiation of 365 nanometer light assessed as oxygenation of 1,5-DHN by UV-Visible spectroscopic method; assay type: functional; in short: as §1
[5] = Self-aggregating property assessed as diameter of nanostructure by DLS method; assay type: physicochemical
[6] = Self-aggregating property assessed as diameter of nanostructure by scanning electron microscopic method; assay type: physicochemical
[7] = Self-aggregating property assessed as diameter of nanostructure by transmission electron microscopic method; assay type: physicochemical
Hep 3B2 [8] = experiment: Photocytotoxicity in human Hep3B cells assessed as cell damage preincubated for 1 hr followed by 365 nanometer UV light irradiation for 3 mins by propidium iodide staining based confocal fluorescence laser scanning microscopic method; assay type: functional
In short: (§2)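 Hep3B cells, 30.000 cells/well, exposed to photosensitizer ([…] as printed) for 1 h, then irradiated with a 365 nm UV lamp, 6 W, for 3 min. Damaged or dead cells stained with propidium iodide (1 mM as printed) and imaged by confocal laser scanning microscopy, ex 488 nm, em 500–700 nm. Irradiated control wells received no photosensitizer.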

Hep 3B2 [9] = experiment: Photocytotoxicity in human Hep3B cells assessed as cell damage preincubated for 1 hr followed by 365 nanometer UV light irradiation for 3 mins by propidium iodide/Hoechst 33342 staining based static cytometry coupled fluorescence microscopic method; assay type: functional
In short: (§3)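 Hep3B cells exposed to photosensitizer for 1 h, then irradiated at 365 nm for 3 min. PI-positive cells were quantified by fluorescence microscopy coupled with static cytometry and expressed as percentage of cells, with untreated cells as reference.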

Hep 3B2 [10] = experiment: Cytotoxicity against human Hep3B cells assessed as reduction in cell viability after 3 hrs under dark condition by MTT assay; assay type: functional, cell-based
HUVEC [11] = experiment: Cytotoxicity against HUVEC assessed as reduction in cell viability after 3 hrs under dark condition by MTT assay; assay type: functional, cell-based; conditions: Homo sapiens
Hep 3B2 [12] = experiment: Cytotoxicity against human Hep3B cells assessed as reduction in cell viability at 1 to 20 uM after 24 hrs under dark condition by MTT assay; assay type: functional, cell-based
HUVEC [13] = experiment: Cytotoxicity against HUVEC assessed as cell viability at 1 to 20 uM after 3 hrs under dark condition by MTT assay relative to control; assay type: functional, Homo sapiens
HUVEC [14] = experiment: Cytotoxicity against HUVEC assessed as cell viability at 1 to 20 uM after 24 hrs under dark condition by MTT assay relative to control; assay type: functional, Homo sapiens
Hep 3B2 [15] = experiment: Cytotoxicity against human Hep3B cells assessed as reduction in cell viability at 1 to 20 uM incubated for 3 hrs followed by incubation in compound free medium for 21 hrs under dark condition by MTT assay; assay type: functional, cell-based
HUVEC [16] = experiment: Cytotoxicity against HUVEC assessed as reduction in cell viability at 1 to 20 uM incubated for 3 hrs followed by incubation in compound free medium for 21 hrs under dark condition by MTT assay; assay type: functional, cell-based; conditions: Homo sapiens
[17] = Drug uptake in human Hep3B cell nuclear membrane at 10 uM after 1 hr by Draq5 staining based bright field microscopic method; assay type: ADME, cell membranes; conditions: hep 3b2, 1 h
[18] = Drug uptake in human Hep3B cell endoplasmic reticulum at 10 uM after 1 hr by Draq5 staining based bright field microscopic method; assay type: ADME, subcellular; conditions: hep 3b2, 1 h
[19] = Drug uptake in human Hep3B cell mitochondria at 10 uM after 1 hr by Draq5 staining based bright field microscopic method; assay type: ADME; conditions: hep 3b2, 1 h
[20] = Drug uptake in human Hep3B cell lysosome at 10 uM after 1 hr by Draq5 staining based bright field microscopic method; assay type: ADME, subcellular; conditions: hep 3b2, 1 h
Hep 3B2 [21] = experiment: Photocytotoxicity in human Hep3B cells assessed as cell damage at 10 uM preincubated for 1 hr followed by 365 nanometer UV light irradiation for 3 mins by propidium iodide staining based confocal fluorescence laser scanning microscopic method; assay type: functional; in short: as §2
Hep 3B2 [22] = experiment: Photocytotoxicity in human Hep3B cells assessed as cell damage at 20 uM preincubated for 1 hr followed by 365 nanometer UV light irradiation for 3 mins by propidium iodide/Hoechst 33342 staining based static cytometry coupled fluorescence microscopic method (reference value: 1.25%); assay type: functional; in short: as §3
[23] = Dark toxicity in human Hep3B cells assessed as cell damage at 20 uM after 1 hr by propidium iodide/Hoechst 33342 staining based static cytometry coupled fluorescence microscopic method (reference value: 1.25%); conditions: hep 3b2, 1 h
HUVEC [24] = experiment: Cytotoxicity against HUVEC assessed as reduction in cell viability at 1 to 20 uM after 3 hrs under dark condition by MTT assay; assay type: functional, cell-based; conditions: Homo sapiens

- Activity [5]: 122 nm
- Activity [6]: 93 nm
- Activity [7]: 135 nm
- Drug uptake [17]: Active
- Drug uptake [18]: Not Active
- Drug uptake [19]: Not Active
- Drug uptake [20]: Not Active
SMILES: CC(C)[C@H](NC(=O)c1c2ccccc2nc2ccccc12)C(=O)NCCCCCCCCNC(=O)[C@@H](NC(=O)c1c2ccccc2nc2ccccc12)C(C)C
- Activity [1]: 0.96
- Activity [2]: 0.01
- Activity [3]: inactive
- Activity [4]: inactive
- Activity (Hep 3B2 [8]): inactive
- Activity (Hep 3B2 [9]): inactive
- Activity (Hep 3B2 [10]): Dose-dependent effect
- pIC50 (Hep 3B2 [10]): 4.53
- Activity (HUVEC [11]): Dose-dependent effect
- pIC50 (HUVEC [11]): 4.73
- Activity (Hep 3B2 [12]): Active
- Activity (HUVEC [13]): 46%
- Activity (HUVEC [14]): 27%
- Activity (Hep 3B2 [15]): inactive
- Activity (HUVEC [16]): inactive

- Activity [5]: Not Active
SMILES: CCCNC(=O)[C@@H](NC(=O)c1c2ccccc2nc2ccccc12)C(C)C
- Activity [1]: 0.97
- Activity [2]: 0.263
- Activity [3]: Active
- Activity [4]: Active
- Activity (Hep 3B2 [21]): Active
- Activity (Hep 3B2 [22]): 8.7%
- Activity [23]: 3.38%
- Activity (Hep 3B2 [12]): inactive
- Activity (Hep 3B2 [15]): inactive
- Activity (HUVEC [16]): inactive
- Activity (HUVEC [24]): inactive
